Results reported in the RNAGym collection of RNA variant scans (doi:10.1002/anie.201605470).

B1: Osa-1-4 twister ribozyme (parent)
chain: CCGCCUAACACUGCCAAUGCCGGUCCCAAGCCCGGAUAAAAGUGGAGGGGGCGG

Variants of: B1
Assay: self-cleavage, relative activity (ratio to wild type); higher = more cleavage; co-transcriptional
Outline: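 For each read, cleavage status was taken from whether upstream sequence was present. The reads came from an Oryza sativa twister ribozyme of 54 nucleotides, whose DNA template was synthesised with 97 % wild-type base and 1 % of each other base at the 48 positions downstream of the cleavage site. The template was transcribed in vitro at 37 °C for 2 h with co-transcriptional self-cleavage, and the RNA was reverse-transcribed using a template-switching oligonucleotide, PCR-amplified and deep-sequenced. Relative activity is the fraction cleaved normalised to wild type.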

Variant | self-cleavage
G54U U18C | 0.95
G54U U18G | 0.73
G54U U18A | 0.9
G54C U18G | 0.77
G54C U18A | 0.85
G54C U18C | 0.91
G54A U18G | 0.71
G54A U18A | 0.88
G54A U18C | 0.93
G54U U24C | 0.23
G54U U24A | 0.34
G54U U24G | 0.04
G53U U37G | 0.61
G53U U37C | 0.55
G53U U37A | 0.32
G53C G54C | 0.08
G53C G54U | 0.25
G53C G54A | 0.1
G54C U24G | 0.02
G54C U24C | 0.11
G54C U24A | 0.07
G54A U43G | 0.69

Variant | self-cleavage
G54A U43A | 0.84
G54A U43C | 0.58
G54A U37A | 0.73
G54A U37G | 1
G54A U37C | 0.98
G53A U43G | 0.37
G53U U18G | 0.39
G53U U18A | 0.41
G53U U18C | 0.3
G54A U24C | 0.13
G54A U24G | 0.03
G54A U24A | 0.13
G54U U43A | 0.84
G54U U43G | 0.7
G54U U43C | 0.7
G54C U12A | 0.43
G54C U12G | 0.32
G54C U12C | 0.57
G53U G54C | 0.14
G53U G54A | 0.25
G53U G54U | 0.46
G53C U18A | 0.09

Variant | self-cleavage
G53C U18C | 0.1
G53C U18G | 0.14
G53U U24C | 0.06
G53U U24A | 0.06
G53U U24G | 0.03
G53C U24C | 0.03
G53C U24G | 0.01
G53C U24A | 0.04
G54A | 1
G54C | 1
G54U | 1
G53U | 0.56
G53C | 0.13
G53C U12G | 0.04
G53C U12C | 0.05
G53C U12A | 0.07
G54U U37G | 0.98
G54U U37A | 0.73
G54U U37C | 1.02
G53C U43A | 0.08
G53C U43G | 0.07
G53C U43C | 0.07

Variant | self-cleavage
G53U U12A | 0.12
G53U U12G | 0.07
G53U U12C | 0.13
G53C U37G | 0.15
G53C U37A | 0.06
G53C U37C | 0.11
G54U U12A | 0.62
G54U U12G | 0.4
G54U U12C | 0.67
G53U U43G | 0.13
G53U U43C | 0.15
G53U U43A | 0.2
G54C U37G | 1.03
G54C U37C | 1.02
G54C U37A | 0.71
G54A U12A | 0.48
G54A U12C | 0.56
G54A U12G | 0.28
G54C U43C | 0.6
G54C U43A | 0.86
G54C U43G | 0.76
